Here are results for nine compounds from ChEMBL document CHEMBL2434934, “Multicomponent synthesis and anticonvulsant activity of monocyclic 2,6-diketopiperazine derivatives” (Med Chem Res, 2013).

Data set [1] relates to Mus musculus. The data set can be described thus: Anticonvulsant activity in albino mouse assessed as protection against subcutaneous metrazole-induced seizures at 100 mg/kg, ip after 0.5 to 4 hrs. The format is functional, organism-based. Details: dose 100 mg/kg. The essentials:
(§1)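 Mice were dosed ip at 30, 100 or 300 mg/kg and tested at two or more time points. Protection meant absence of clonic seizures lasting at least 5 s, scored as number protected/number tested.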

Data set [2] concerns Mus musculus. The data set can be described thus: Neurotoxicity in albino mouse at 30 mg/kg, ip after 0.5 to 4 hrs by rotarod test. The format is toxicity, organism-based. Details: dose 30 mg/kg, route intraperitoneal. The settings on record: in vivo. The essentials: (§2)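 Mice received the compound ip and were tested at intervals of 0.25 to 4 h after dosing. Neurological impairment was scored as inability to keep equilibrium on a rod rotating at 6 rpm for a given time. The footnotes also record inability to grasp the rod and loss of righting reflex. Results were expressed as number toxic/number tested.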
A general note: The rotarod test checks motor coordination on a turning rod.

Data set [3] relates to Mus musculus. Briefly: Neurotoxicity in albino mouse at 300 mg/kg, ip after 0.5 hrs by rotarod test. The format is toxicity, organism-based. Details: dose 300 mg/kg, route intraperitoneal. The settings on record: in vivo. The procedure, abridged: as §2
In data set [4] the test system is Mus musculus. Briefly: Neurotoxicity in albino mouse at 100 mg/kg, ip after 0.5 to 4 hrs by rotarod test. The format is toxicity, organism-based. Details: dose 100 mg/kg, route intraperitoneal. The settings on record: in vivo. The essentials: as §2
In data set [5] the test system is Mus musculus. Briefly: Anticonvulsant activity in albino mouse assessed as protection against maximal electroshock-induced seizures at 300 mg/kg, ip after 4 hrs. Details: dose 300 mg/kg. Format: functional, organism-based. The procedure, abridged:
(§3)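 A 0.2 s electrical stimulus of 50 mA was applied to mice through corneal electrodes primed with an electrolyte solution containing an anesthetic. This followed ip dosing at 30, 100 or 300 mg/kg, with testing at two or more time points. Protection meant abolition of the hindlimb tonic extensor component, scored as number protected/number tested.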
In general terms: Protection in the maximal electroshock model is a classic sign of anticonvulsant action.

The test system of data set [6] is Mus musculus. The data set can be described thus: Anticonvulsant activity in albino mouse assessed as protection against maximal electroshock-induced seizures at 30 mg/kg, ip after 0.5 to 4 hrs. The format is functional, organism-based. Details: dose 30 mg/kg. The essentials:
as §3

The test system of data set [7] is Mus musculus. Briefly: Anticonvulsant activity in albino mouse assessed as protection against subcutaneous metrazole-induced seizures at 30 mg/kg, ip after 0.5 to 4 hrs. Details: dose 30 mg/kg. Format: functional, organism-based. The essentials: as §1
The subject of data set [8] is Mus musculus. Briefly: Anticonvulsant activity in albino mouse assessed as protection against subcutaneous metrazole-induced seizures at 300 mg/kg, ip after 0.5 to 4 hrs. Format: functional, organism-based. Details: dose 300 mg/kg. The procedure, abridged:
as §1

Data set [9] deals with Mus musculus. Briefly: Anticonvulsant activity in albino mouse assessed as protection against maximal electroshock-induced seizures at 100 mg/kg, ip after 0.5 to 4 hrs. Format: functional, organism-based. Details: dose 100 mg/kg. The essentials: as §3
Data set [10] relates to Mus musculus. Briefly: Anticonvulsant activity in albino mouse assessed as protection against maximal electroshock-induced seizures at 300 mg/kg, ip after 0.5 hrs. The format is functional, organism-based. Details: dose 300 mg/kg. The essentials: as §3
For data set [11], the system named is Mus musculus. Briefly: Neurotoxicity in albino mouse at 300 mg/kg, ip after 4 hrs by rotarod test. Details: dose 300 mg/kg, route intraperitoneal. The format is toxicity, organism-based. The settings on record: in vivo. The procedure, abridged:
as §2

Data set [12] has as its system Mus musculus. The data set can be described thus: Anticonvulsant activity in albino mouse assessed as protection against maximal electroshock-induced seizures at 100 mg/kg, ip after 2 hrs. Details: dose 100 mg/kg. The format is functional, organism-based. The essentials:
as §3

For data set [13], the system named is Mus musculus. Briefly: Neurotoxicity in albino mouse at 30 mg/kg, ip after 2 hrs by rotarod test. Format: toxicity, organism-based. Details: dose 30 mg/kg, route intraperitoneal. The settings on record: in vivo. The procedure, abridged:
as §2

For data set [14], the system named is Mus musculus. Briefly: Neurotoxicity in albino mouse at 300 mg/kg, ip after 2 hrs by rotarod test. The settings on record: in vivo. Details: dose 300 mg/kg, route intraperitoneal. The format is toxicity, organism-based. The procedure, abridged: as §2
Data set [15] has as its system Mus musculus. Briefly: Neurotoxicity in albino mouse at 100 mg/kg, ip after 2 hrs by rotarod test. Details: dose 100 mg/kg, route intraperitoneal. The settings on record: in vivo. The format is toxicity, organism-based. The procedure, abridged: as §2
For data set [16], the system named is Mus musculus. The data set can be described thus: Anticonvulsant activity in albino mouse assessed as protection against maximal electroshock-induced seizures at 30 mg/kg, ip after 2 hrs. Format: functional, organism-based. Details: dose 30 mg/kg. The procedure, abridged:
as §3

The subject of data set [17] is Mus musculus. The data set can be described thus: Anticonvulsant activity in albino mouse assessed as protection against maximal electroshock-induced seizures at 300 mg/kg, ip after 2 hrs. Format: functional, organism-based. Details: dose 300 mg/kg. The procedure, abridged: as §3
Data set [18] deals with Mus musculus. Briefly: Neurotoxicity in albino mouse at 100 mg/kg, ip after 0.5 to 2 hrs by rotarod test. Format: toxicity, organism-based. Details: dose 100 mg/kg, route intraperitoneal. The settings on record: in vivo. The procedure, abridged:
as §2

Data set [19] relates to Mus musculus. Briefly: Anticonvulsant activity in albino mouse assessed as protection against 6 Hz psychomotor seizure at 100 mg/kg, ip after 0.5 to 2 hrs. Format: functional, organism-based. Details: dose 100 mg/kg. The procedure, abridged: (§4)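 Mice given 100 mg/kg ip and tested at intervals between 0.25 and 4 h. A constant-current device delivered corneal stimulation at 32 mA as 0.2 ms monopolar rectangular pulses at 6 Hz for 3 s. Mice were restrained during stimulation, then released into an observation cage. The readout was protection against the psychomotor seizure (stunned posture, forelimb clonus, Straub tail), scored as number protected/number tested.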

Data set [20] relates to Mus musculus. The data set can be described thus: Anticonvulsant activity in albino mouse assessed as protection against 6 Hz psychomotor seizure at 100 mg/kg, ip after 1 to 4 hrs. Format: functional, organism-based. Details: dose 100 mg/kg. The essentials:
as §4

Data set [21] relates to Mus musculus. Briefly: Anticonvulsant activity in albino mouse assessed as protection against 6 Hz psychomotor seizure at 100 mg/kg, ip after 0.25 to 0.5 hrs. Details: dose 100 mg/kg. Format: functional, organism-based. The procedure, abridged: as §4
Data set [22] relates to Mus musculus. Briefly: Neurotoxicity in albino mouse assessed as loss of righting reflex at 300 mg/kg, ip after 0.5 hrs by rotarod test. The settings on record: in vivo. The format is toxicity, organism-based. Details: dose 300 mg/kg, route intraperitoneal. The essentials: as §2
The test system of data set [23] is Mus musculus. Briefly: Neurotoxicity in albino mouse at 100 mg/kg, ip after 0.25 to 4 hrs by rotarod test. Details: dose 100 mg/kg, route intraperitoneal. The format is toxicity, organism-based. The settings on record: in vivo. The procedure, abridged:
as §2

Activity calls are given as the source filed them. The calls are words filed in the database; no cut-off is given here.

In the case of `O=C1NC(=O)[C@H](c2ccccc2)N[C@H]1Cc1ccccc1`, the result in data set [1], in data set [5], in data set [6], in data set [7], in data set [8] and in [9] was inactive. Further, the Activity result in [2], in [3], in data set [4] and in data set [11] was “Non-toxic” in each case. In [10], the outcome was Active.
For the compound `CC[C@H](C)[C@@H]1N[C@@H](c2ccccc2)C(=O)NC1=O`, the result in data set [1], in data set [5], in [6], in data set [7], in data set [8] and in data set [9] was inactive. For the same compound, the result in [10] was inactive. Moreover, the Activity entry in [2], in data set [4] and in data set [11] was “Non-toxic” each time.
In the case of `O=C1CN(Cc2ccccc2)C(c2ccccc2)C(=O)N1` (racemic), the outcome in data set [12] and in data set [16] was inactive. Further, the Activity entry in data set [13], in data set [14] and in [15] was “Non-toxic” each time.
Turning to `O=C1CN(c2ccccc2)C(c2ccccc2)C(=O)N1` (racemic), the result in data set [1], in [5], in data set [6], in data set [7], in data set [8] and in [9] was inactive. In [10], the outcome was inactive. Besides, the Activity entry in data set [2], in data set [3], in data set [4] and in data set [11] was “Non-toxic” each time.
As for `CC(C)[C@@H]1N[C@H](c2ccccc2)C(=O)NC1=O`, the result in [1], in [5], in [6], in [7], in data set [8] and in data set [9] was inactive. Also, the Activity result in data set [2], in data set [4] and in [11] was “Non-toxic” in each case. For the same compound, in [10], the outcome was Active.
With `O=C1NC(=O)[C@@H](c2ccccc2)N[C@H]1c1ccccc1`, the outcome in [12], in data set [17] and in data set [16] was inactive. Also, the Activity result in [13], in [14] and in data set [15] was “Non-toxic” in each case.
`CC(C)C[C@@H]1N[C@@H](c2ccccc2)C(=O)NC1=O`: the result in data set [1], in data set [5], in [6], in data set [7], in data set [8] and in data set [9] was inactive. The Activity result in data set [2], in data set [4] and in [11] was “Non-toxic” each time. Further, in [10], the result was Active.
As to `O=C1NC(=O)[C@H](c2ccccc2)N[C@H]1c1ccccc1`, the results for the Activity entry in data set [18], in [13] and in data set [14] were “Non-toxic”, “Non-toxic” and “Toxic”, respectively. Moreover, the outcome in [19] and in data set [16] was inactive. Besides, in data set [17], the result was Active.
Consider `CC(C)[C@@H]1N[C@@H](c2ccccc2)C(=O)NC1=O`, for which the result in data set [1], in [20], in data set [5], in data set [6], in [7] and in data set [8] was inactive. The Activity entry in data set [2] is recorded as “Non-toxic”; in data set [4], “Non-toxic”; in [22] it was “Toxic”; in data set [23] it was “Non-toxic”; in data set [11], “Non-toxic”. Further, the outcome in data set [21] and in [10] was Active.
